Source: publication PMC10613959 (Toxicological Sciences, 2023)
Read-outs that look alike come from different tables or passages of the source.

What was measured:
[1] = Blood partitioning assay for Rbp; format: in vitro ADME; settings: both, human
Summary of the method: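 Fresh pooled mixed-gender human whole blood (lithium heparin) and reference plasma centrifuged from the same blood were each incubated with 5 µM test compound at 37°C, n = 3. Reactions were stopped at 0 and 60 min. Rbp was derived by LC-MS/MS from test compound concentration in control plasma versus whole-blood supernatant. Chlorthalidone 5 µM served as positive control.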

Cross filtration = format: in vitro ADME; settings: both, human, pooled human plasma
Summary of the method: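 Modified cross-ultrafiltration: 10 µM test compound in pooled mixed-gender human plasma, 60 min at 37°C, n = 3, then ultrafiltered beside blank plasma. Each retentate was mixed into the partner filtrate and the regenerated samples analysed by LC-MS/MS. Warfarin 10 µM was positive control. Stability was checked at 60 min against non-incubated control. Recovery-corrected mean PPB from filtrate; Fup = 100 − PPB.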

[2] = Metabolic stability in primary human hepatocytes in suspension; format: in vitro ADME; settings: human, cryopreserved human hepatocytes in suspension (5 donor pool)
Summary of the method: (§1)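 Cryopreserved human hepatocytes (5-donor pool, 0.8 × 10^6 cells/ml) in Williams E medium (25 mM HEPES, 2 mM L-glutamine) were incubated with test compound at 0.1, 1 and 10 µM, 37°C, n = 3. Sampled at 0, 15, 60, 90, 180 and 240 min; solvent ≤0.5% DMSO or 1% ACN. Heat-inactivated hepatocytes were the negative control. Parent loss was measured by LC-MS. CLint = −k·V (k, slope of log concentration vs time; V, incubation volume/cell number).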

human hepatocytes = test: as above; format: in vitro ADME; settings: for depletion in suspension hepatocytes: human suspension hepatocytes, compared with Naloxone
Summary of the method: as §1

[3] = Skin absorption parameters; set-up: species or system human; settings: Fitted; for Vehicle/water partition coefficient: vehicle/formulation specific
Summary of the method: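 A skin model in GastroPlus TCAT started from in silico predicted values for the vehicle, stratum corneum, epidermis and dermis. Its diffusivities and partition coefficients were fitted to skin penetration data: receptor-fluid time course where available, plus skin wash and layer distribution. Parameters were adjusted to minimise model–data difference and then used in the human dermal model. Vehicle/water partitioning is formulation-specific.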

[4] = Scaling of in vitro CLint to in vivo CLint and CLliver; set-up: species or system human; settings: scaled from the mean in vitro CLint
Summary of the method: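 Mean in vitro hepatocyte CLint was scaled to in vivo CLint (l/h) using a scaling factor: million cells per gram of liver × grams of liver weight. In vivo CLint was then converted to hepatic clearance with two variations of the well-stirred liver model.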

[5] = PBK population simulation of plasma concentrations; set-up: species or system human
Summary of the method: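 GastroPlus population simulations reproduced the clinical designs. Lotion or non-aerosol spray, 2 mg/cm2 over 75% body surface, once at 0 h on day 1 and 4 times daily at 2-h intervals on days 2–4 (mixed multiple-dose profile). Alternatively, a 4% formulation over 90% body surface, about 22 mg/kg bw, in 3 male and 3 female subjects. Simulated-mean/observed-mean ratios for Cmax and AUC0−t; 10th–90th percentiles generated.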

[6] = human skin, cited from earlier work
[7] = human plasma, topical sunscreen, ref Matta et al., 2020, cited from earlier work
[8] = pig skin, 24 h, skin surface washed at 8 h; mean; ref Sasson et al. (2009); cited from earlier work
[9] = human plasma, dermal, ref Schauer et al., 2006, cited from earlier work
[10] = target dose 300 µg/cm^2, ref SCCS, 2021

CCCCC(CC)COC(=O)C(C#N)=C(c1ccccc1)c1ccccc1 (stereo not drawn) [Octocrylene, octocrylene]
blood plasma ratio at 60 min, 5 µM [1]: 0.73 | fraction unbound at 60 min, 10 µM (Cross filtration): 0.0014 | hepatocyte CLint [2]: 16.9 µL/min/1e6 cells | hepatocyte CLint at 0.1 µM [2]: 27.8 µL/min/1e6 cells | hepatocyte CLint at 1 µM [2]: 15.2 µL/min/1e6 cells | hepatocyte CLint at 10 µM [2]: 7.6 µL/min/1e6 cells | depletion in suspension hepatocytes (human hepatocytes): medium to fast depletion | Dermis diffusivity [3]: 6.0E−08 cm^2/s | Dermis/water partition coefficient [3]: 7.0E−01 | Epidermis diffusivity [3]: 2.0E−08 cm^2/s | Epidermis/water partition coefficient [3]: 6.0E+02 | Stratum corneum diffusivity [3]: 2.0E−11 cm^2/s | Stratum corneum/water partition coefficient [3]: 2.0E+03 | Vehicle diffusivity [3]: 6.2E−09 cm^2/s | Vehicle/water partition coefficient [3]: 4.0E+05 | In vivo CLint scaled [4]: 121.7 l/h/kg liver | AUC0 − t Fold Difference (Simulated Mean/Observed Mean) ([5]; Day 1): 1.4 | Cmax Fold Difference (Simulated Mean/Observed Mean) ([5]; Day 1): 1.2 | AUC0 − t Fold Difference (Simulated Mean/Observed Mean) ([5]; Day 4): 1.4 | Cmax Fold Difference (Simulated Mean/Observed Mean) ([5]; Day 4): 0.6 | Dermal delivery (Epidermis + dermis + receptor fluid), 14C-octocrylene ([6]; 24 h, mean, ref SCCS (2021)): 0.15% | Dermis, distribution of 14C-octocrylene ([6]; 24 h, mean, ref SCCS (2021)): 0.012% | Epidermis, distribution of 14C-octocrylene ([6]; 24 h, mean, ref SCCS (2021)): 0.14% | Receptor fluid, distribution of 14C-octocrylene ([6]; 24 h, mean, ref SCCS (2021)): 0.0001% | Skin excess, distribution of 14C-octocrylene ([6]; 24 h, mean, ref SCCS (2021)): 97.96% | Total recovery, 14C-octocrylene ([6]; 24 h, mean, ref SCCS (2021)): 98.8% | Total strips (1–20), distribution of 14C-octocrylene ([6]; 24 h, mean, ref SCCS (2021)): 0.69% | absorbed dose into receptor fluid [6, 10]: negligible | dermal delivered fraction of the applied dose [6, 10]: less than 0.4% | Observed AUC0 − t, Geometric mean ([7]; Day 1): 20.0 ng·h/mL | Observed AUC0 − t, Range ([7]; Day 1): 6.4 to 38.1 ng·h/mL | Observed Cmax, Range ([7]; Day 1): 0.5 to 3.6 ng/mL | Observed AUC0 − t, Geometric mean ([7]; Day 4): 94.7 ng·h/mL | Observed AUC0 − t, Range ([7]; Day 4): 41.4 to 210.0 ng·h/mL | Observed Cmax, Range ([7]; Day 4): 2.6 to 38.7 ng/mL

Cc1ccc(/C=C2/C(=O)C3(C)CCC2C3(C)C)cc1 (stereo not drawn) [4-MBC, 4-methylbenzylidene camphor]
blood plasma ratio at 60 min, 5 µM [1]: 0.88 | fraction unbound at 60 min, 10 µM (Cross filtration): 0.0004 | hepatocyte CLint [2]: 30 µL/min/1e6 cells | hepatocyte CLint at 0.1 µM [2]: 34 µL/min/1e6 cells | hepatocyte CLint at 1 µM [2]: 32.2 µL/min/1e6 cells | hepatocyte CLint at 10 µM [2]: 23.8 µL/min/1e6 cells | depletion in suspension hepatocytes (human hepatocytes): medium to fast depletion | Dermis diffusivity [3]: 3.0E−08 cm^2/s | Dermis/water partition coefficient [3]: 2.0E+00 | Epidermis/water partition coefficient [3]: 1.0E+02 | Stratum corneum diffusivity [3]: 6.1E−11 cm^2/s | Stratum corneum/water partition coefficient [3]: 1.0E+03 | Vehicle diffusivity [3]: 7.8E−06 cm^2/s | Vehicle/water partition coefficient [3]: 4.0E+04 | In vivo CLint scaled [4]: 216 l/h/kg liver | AUC0 − t Fold Difference (Simulated Mean/Observed Mean) ([5]; Female): 0.8 | Cmax Fold Difference (Simulated Mean/Observed Mean) ([5]; Female): 0.9 | AUC0 − t Fold Difference (Simulated Mean/Observed Mean) ([5]; Male): 0.6 | Cmax Fold Difference (Simulated Mean/Observed Mean) ([5]; Male): 0.6 | Dermal delivery (Epidermis + dermis + receptor fluid), 4-MBC [8]: 3.17% | Epidermis + Dermis, distribution of 4-MBC [8]: 2.9% | Receptor fluid, distribution of 4-MBC [8]: 0.25% | Skin excess, distribution of 4-MBC [8]: 4.5% | Total recovery, 4-MBC [8]: 87.8% | Total strips (1–40), distribution of 4-MBC [8]: 80.1% | Observed AUC0 − t, Geometric mean ([9]; Female): 485.6 ng·h/mL | Observed Cmax, Range ([9]; Female): 19.8 to 31.2 ng/mL | Observed AUC0 − t, Geometric mean ([9]; Male): 987.9 ng·h/mL | Observed Cmax, Range ([9]; Male): 19.8 to 83.9 ng/mL

C=CCN1CC[C@]23c4c5ccc(O)c4O[C@H]2C(=O)CC[C@@]3(O)[C@H]1C5 [Naloxone, reference compound]
hepatocyte CLint [2]: 16.4 ± 1.6 µL/min/1e6 cells | remaining after 240 min (human hepatocytes; positive control, human hepatocytes in suspension, 240 min): 4.8 ± 1.9%
